Structures can show the parent of a compound that is named as a salt. Marks after values point to notes of the source that are not given here.

A word on the EC50: it is the concentration giving half of the maximal effect. For orientation: pEC50 means −log10 of the EC50, conventionally taken in molar units.

Data set [1] concerns the target T1, rat M4 receptor (Rattus norvegicus, UniProt P08485).
T1 sequence (P08485 1-478): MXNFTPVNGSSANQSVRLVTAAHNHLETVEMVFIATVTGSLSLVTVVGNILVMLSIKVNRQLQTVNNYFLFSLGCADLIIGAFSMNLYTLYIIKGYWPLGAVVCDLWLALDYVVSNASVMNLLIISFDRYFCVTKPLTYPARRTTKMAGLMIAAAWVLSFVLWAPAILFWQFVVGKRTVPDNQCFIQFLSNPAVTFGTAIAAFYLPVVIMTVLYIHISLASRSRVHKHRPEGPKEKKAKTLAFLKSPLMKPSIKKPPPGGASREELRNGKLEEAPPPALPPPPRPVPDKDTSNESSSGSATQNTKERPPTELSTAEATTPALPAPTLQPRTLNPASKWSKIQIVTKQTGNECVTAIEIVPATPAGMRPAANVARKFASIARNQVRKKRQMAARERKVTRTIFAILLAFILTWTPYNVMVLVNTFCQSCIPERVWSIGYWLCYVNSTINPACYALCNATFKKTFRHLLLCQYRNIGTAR
It is filed as cell-based.

For data set [2], the system named is wild-type mice. As to the kind of experiment: MK-801-induced hyperlocomotion in wild-type mice. The note with it: IP. It is filed as in vivo, mouse. Put shortly: (§1)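 Wild-type and M4 KO mice were habituated 90 min in a photobeam open field. They then received vehicle (10% Tween 80 IP), followed 30 min later by saline or MK-801 IP, and activity was recorded for 120 min. Distance traveled was binned per 5 min. Totals covered t = 120 to 240 min and were analyzed by ANOVA with Bonferroni post hoc tests.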

Data set [3] deals with M4 KO mice. As to the kind of experiment: MK-801-induced hyperlocomotion in M4 KO mice. Type of data set: in vivo, mouse. The note with it: IP, lowest significant dose. Put shortly:
as §1

Data set [4] deals with wild-type mice. As to the kind of experiment: Touchscreen pairwise visual discrimination task, wild-type mice. It is filed as in vivo, mouse. Put shortly: (§2)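 Mice aged 8–11 weeks were held at ~85% free-feeding weight, with water freely available. They were trained on touchscreen nosepoke discrimination (60 trials or 60 min) to ≥85% accuracy on 3 consecutive days. Next day: vehicle (10% Tween 80 IP) or test compound (3–30 mg/kg IP) 60 min pre-test, then saline or MK-801 (0.1–0.3 mg/kg IP) 30 min later. Mice were retested drug-free 24 h later. Analysis: ANOVA with Bonferroni tests.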

The subject of data set [5] is M4 KO mice. As to the kind of experiment: Touchscreen pairwise visual discrimination task, M4 KO mice. It is filed as in vivo, mouse. As to conditions: M4 KO. The method in brief: as §2
Data set [6] concerns wild-type mice. Description: Contextual fear conditioning, four-shock, MK-801-induced deficit. It is filed as in vivo, mouse. The note with it: MK-801 0.1–0.3 mg/kg prior to the four-shock conditioning trial. The method in brief: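 Subjects were wild-type and M4 KO mice, 8–11 weeks old, handled for 3 days and saline-injected 1 day before conditioning. Vehicle (10% Tween 80 in water, IP) or test compound (3–10 mg/kg IP) was given 30 min before saline or MK-801 (0.1–0.3 mg/kg IP). Mice entered the chamber 30 min later for a four-shock conditioning trial. Percent freezing was scored 24 h later, drug-free.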

In data set [7] the test system is wild-type mice. Description: Modified Irwin neurological test battery. It is filed as in vivo, mouse. The note with it: 1 mg/kg.
Setting [8] is: potentiation of an EC20 concentration of ACh, CHO cells.

For `COc1nc2sc(C(=O)NC3CC3)c(N)c2c(C)c1Cl` [LY2033298], the “%AChmax” value in data set [1] (maximum response as % of the Emax of ACh) is 67%. In addition, in data set [1] (setting [8]), the EC50 is 646 nM and the pEC50 is recorded as 6.19 ± 0.03.
As for `C[C@]12N[C@H](Cc3ccccc31)c1ccccc12` [MK-801, (5S,10R)-(+)-5-methyl-10,11-dihydro-5H-dibenzo[a,d]cyclohepten-5,10-imine maleate, reference compound], the “dose with significant effect on locomotor activity” value is on record as 3 mg/kg in data set [2] and 0.18 mg/kg in data set [3]. Also, the entries for the “response accuracy on the test day” value in data set [4] (0.3 mg/kg MK-801 (vehicle group 92%)) and in data set [5] (MK-801 alone (vehicle 91%)) were 63% and 73%, respectively. Further, the “correct reward collection latency” value is recorded as 1.32 ± 0.15 s in data set [4] (vehicle + MK-801 0.10 mg/kg IP), 5.58 ± 2.58 s in data set [4] (vehicle + MK-801 0.30 mg/kg IP) and 1.54 ± 0.15 s in data set [5] (vehicle + MK-801 0.30 mg/kg IP). Also, the correct touch latency came out at 2.95 ± 0.57 s in data set [4] (vehicle + MK-801 0.10 mg/kg IP), 8.65 ± 1.99 s in data set [4] (vehicle + MK-801 0.30 mg/kg IP) and 8.76 ± 2.19 s in data set [5] (vehicle + MK-801 0.30 mg/kg IP). Moreover, the “time to complete 60 trials” value in data set [4] (vehicle + MK-801 0.10 mg/kg IP) is 1004 ± 124.3 s; in data set [4] (vehicle + MK-801 0.30 mg/kg IP), 1118 ± 139.2 s; in data set [5] (vehicle + MK-801 0.30 mg/kg IP), 1264 ± 280.5 ^f s. Further, the “acquisition of contextual fear conditioning (percent freezing)” value in data set [6] is listed as “dose-dependently impaired”.
Turning to `O=C1CCCN1CC#CCN1CCCC1` [oxotremorine, oxotremorine sesquifumarate, reference compound], the “autonomic function and somatomotor deficits” value in data set [7] is given as “induced time-dependent changes in autonomic function”.
